S100A4 MyoIIA: inhibitors of S100A4-myosin IIA peptide binding, primary screen, biochemical, fluorescence polarization, TAMRA-MyoIIA peptide. Protein S100-A4 (Homo sapiens), P26447. inhibition, % at 10.7 µM. actives 0.14% (n = 360,000). AID 652163, 2013;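 active means mean inhibition of at least 70% across replicates, with every replicate also reaching that level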
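assay system = human S100A4 monomer with TAMRA-labelled myosin IIA peptide | also added = labelled myosin peptide probe, 5 nM | incubation = 5 min between mix addition and reading | control set = DMSO and TFP controls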
C2C12 statin: suppressors of statin myotoxicity in C2C12 myotubes, primary screen, cell-based, single point, plate reader; C2C12 myotubes + simvastatin, ATP luminescence, 48 h; scaled: DMSO 0, geranylgeraniol control 100; AID 602340, 2012; rescue of ATP level, % at 7.49 µM; actives 0.78% (n = 330,000);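 active means mean ATP rescue above about 67%, or every replicate alone reaching that limit, limit read from the data, passing the limit was not always enough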;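 further: myotubes were challenged with 10 µM simvastatin during compound exposure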
ERAP1 HTS inh: human ERAP1 aminopeptidase inhibitors, primary screen, biochemical, single point, plate reader; recombinant ERAP1, Leu-AMC fluorescence, 60 min; inhibition, % at 10.7 µM; actives 0.15% (n = 340,000);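 active means mean replicate inhibition of at least 30%, or all replicates individually reaching that 30% level; inactive means mean below 30% and not every replicate reaching it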;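 further: 0% = neutral control wells and 100% = L-leucinethiol positive control wells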
Target sequence (Q9NZ08 whole entry, looked up): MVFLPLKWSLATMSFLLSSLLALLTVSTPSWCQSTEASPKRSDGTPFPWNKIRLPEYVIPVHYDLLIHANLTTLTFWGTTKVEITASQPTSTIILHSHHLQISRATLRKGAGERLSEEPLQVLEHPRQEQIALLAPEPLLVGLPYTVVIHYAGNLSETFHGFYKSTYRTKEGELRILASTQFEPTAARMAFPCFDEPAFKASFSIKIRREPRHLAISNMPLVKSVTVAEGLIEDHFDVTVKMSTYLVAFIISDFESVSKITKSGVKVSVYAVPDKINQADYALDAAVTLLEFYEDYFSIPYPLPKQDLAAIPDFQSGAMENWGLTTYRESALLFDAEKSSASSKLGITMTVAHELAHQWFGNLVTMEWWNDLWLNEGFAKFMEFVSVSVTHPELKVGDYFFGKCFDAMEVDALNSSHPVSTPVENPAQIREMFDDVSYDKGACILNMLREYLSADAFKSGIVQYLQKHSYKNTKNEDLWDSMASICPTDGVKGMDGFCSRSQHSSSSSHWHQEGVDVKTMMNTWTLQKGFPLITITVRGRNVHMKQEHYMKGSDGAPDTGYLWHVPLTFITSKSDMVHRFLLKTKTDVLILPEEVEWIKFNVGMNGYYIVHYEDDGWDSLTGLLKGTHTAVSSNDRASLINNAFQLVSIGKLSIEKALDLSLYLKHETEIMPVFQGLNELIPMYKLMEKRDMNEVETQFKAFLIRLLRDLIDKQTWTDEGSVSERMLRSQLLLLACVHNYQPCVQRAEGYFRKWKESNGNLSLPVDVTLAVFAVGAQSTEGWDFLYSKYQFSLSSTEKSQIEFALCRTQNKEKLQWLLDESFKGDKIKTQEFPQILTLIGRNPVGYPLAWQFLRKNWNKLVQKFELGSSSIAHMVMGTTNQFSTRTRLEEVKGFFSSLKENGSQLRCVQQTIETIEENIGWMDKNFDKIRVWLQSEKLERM
Rtt109 HAT inh: inhibitors of C. albicans Rtt109/Vps75 HAT, primary screen, biochemical, ThioGlo CoA-SH fluorescence, plate reader | purified Rtt109/Vps75, 4 h | Histone acetyltransferase RTT109 (Candida albicans (strain SC5314 / ATCC MYA-2876)), … | actives 0.16% (n = 330,000) | AID 540336, 2011 | inhibition, % at 34.9 µM;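 active means inhibition of at least 50% in every replicate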
PGC1a acetyl inh: inhibitors of PGC1a acetylation signal, primary screen, cell-based, U2OS, AlphaScreen, inhibitor mode; AlphaScreen anti-acetyl-lysine; with virally co-expressed GCN5 acetyltransferase; inhibition, % at 15.6 µM; actives 0.17% (n = 350,000); AID 651687, 2012;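 active means every replicate shows inhibition of at least 40%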;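 further: 0% = neutral control wells and 100% = positive control wells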
Starred values were filed as active, the others as inactive. Rows were chosen to be rich in hits. Some 0.98% of all compounds tested hit in one or more screens of this group.

How did CC(=O)Nc1cccc(C(=O)NC2CCCc3c2cnn3-c2ccccc2F)c1 (stereo not drawn) do in these assays?
S100A4 MyoIIA: 199*; C2C12 statin: -1; ERAP1 HTS inh: -5; Rtt109 HAT inh: -8; PGC1a acetyl inh: 7

Results for COC(=O)[C@@H]1[C@@H](CO)[C@@H]2Cn3c(ccc(/C=C/c4ccccc4)c3=O)[C@@H]2N1C(=O)CC1CC1 ?
C2C12 statin: 4; PGC1a acetyl inh: 2

How did C[C@H]1CN([C@@H](C)CO)C(=O)c2cccc(N(C)C)c2O[C@@H]1CN(C)Cc1ccc(Cl)c(Cl)c1 do in these assays?
S100A4 MyoIIA: -18; C2C12 statin: 95*; ERAP1 HTS inh: -4; PGC1a acetyl inh: -11

Results for C[C@@H]1CN([C@@H](C)CO)C(=O)c2c(c3ccccc3n2C)-c2ccccc2CO[C@@H]1CN(C)C(=O)NC1CCCCC1 ?
S100A4 MyoIIA: 9; C2C12 statin: -6; ERAP1 HTS inh: 2; PGC1a acetyl inh: 0

What do the screens show for `Oc1ccc(C=NNc2nc3ccccc3s2)c(O)c1`?
S100A4 MyoIIA: 0; C2C12 statin: 117*; ERAP1 HTS inh: -7; Rtt109 HAT inh: 1; PGC1a acetyl inh: 3

How did COc1ccc(OC)c(CN2CCN(Cc3ccc(OC)c(OC)c3OC)CC2)c1 do in these assays?
S100A4 MyoIIA: -1; C2C12 statin: -2; ERAP1 HTS inh: 0

What do the screens show for `C[C@H](CO)N1C[C@H](C)[C@H](CN(C)Cc2ccccc2)Oc2c(NS(C)(=O)=O)cccc2C1=O`?
S100A4 MyoIIA: 2; C2C12 statin: 36; ERAP1 HTS inh: 1; PGC1a acetyl inh: -6

What do the screens show for `CC(C)NC(=O)N(C)C[C@@H]1Oc2ncc(C#Cc3ccncc3)cc2C(=O)N([C@@H](C)CO)C[C@H]1C`?
S100A4 MyoIIA: 4; C2C12 statin: 6; ERAP1 HTS inh: 1; PGC1a acetyl inh: -6

How did Cc1ccc(-c2ccc(/C=N/NC(=O)Cc3nnc(N)s3)o2)cc1Cl do in these assays?
S100A4 MyoIIA: -11; C2C12 statin: 0; ERAP1 HTS inh: 0; Rtt109 HAT inh: 8; PGC1a acetyl inh: inconclusive

Results for Cc1noc(C)c1S(=O)(=O)N(C)C[C@@H]1OCCCC[C@H](C)Oc2ccc(NC(=O)C3CCCCC3)cc2C(=O)N([C@H](C)CO)C[C@H]1C ?
S100A4 MyoIIA: 111*; C2C12 statin: -22; ERAP1 HTS inh: -2; PGC1a acetyl inh: 29

Results for COc1ccc(CN(C)C[C@@H]2Oc3ccc(NS(=O)(=O)c4ccc(OC)cc4)cc3CC(=O)N([C@H](C)CO)C[C@@H]2C)cc1 ?
S100A4 MyoIIA: -7; C2C12 statin: 11; ERAP1 HTS inh: -2; PGC1a acetyl inh: 6

What do the screens show for `COc1cc(CNCCN2CCOCC2)ccc1OCc1ccc(Cl)cc1Cl`?
C2C12 statin: -45; Rtt109 HAT inh: 9; PGC1a acetyl inh: 101*

How did Oc1ccccc1/C=N/c1c(-c2ccco2)nc2ccccn12 do in these assays?
C2C12 statin: 102*; Rtt109 HAT inh: -6; PGC1a acetyl inh: 6

What do the screens show for `CC(C)NC(=O)N1[C@@H](C#N)[C@H](c2ccc(C#CC3CCCCC3)cc2)[C@@H]1CO`?
S100A4 MyoIIA: -4; C2C12 statin: 24; ERAP1 HTS inh: 1; PGC1a acetyl inh: -17

How did Cc1ccc(S(=O)(=O)N[C@@H]2CC[C@@H](CCn3cc(C4CCCC4)nn3)O[C@@H]2CO)cc1 do in these assays?
S100A4 MyoIIA: 2; C2C12 statin: -5; ERAP1 HTS inh: 2; PGC1a acetyl inh: -7

What do the screens show for `COc1cccc(-c2ccc3c(c2)O[C@H](CN(C)C(=O)C2CC2)[C@H](C)CN([C@@H](C)CO)S3(=O)=O)c1`?
S100A4 MyoIIA: 9; C2C12 statin: 32; ERAP1 HTS inh: -1; PGC1a acetyl inh: -27

How did COc1ccc(CN2CC(C(=O)NCCCN3CCOCC3)CC2=O)cc1 (stereo not drawn) do in these assays?
C2C12 statin: 98*; Rtt109 HAT inh: 4; PGC1a acetyl inh: 6

Results for O=c1[nH]c2ccc(NC(=S)Nc3ccc(Cl)cc3)cc2[nH]1 ?
C2C12 statin: 41; Rtt109 HAT inh: -2; PGC1a acetyl inh: 0

Source: PubChem BioAssay
